Data as given in ChEMBL document CHEMBL2396538, “Synthesis and biological evaluation of a novel series of aryl S,N-ketene acetals as antileishmanial agents” (Bioorg Med Chem Lett, 2013).
Activity calls are given as the source filed them. The calls are words filed in the database; no cut-off is given here.

Tests used:
[1] = Cytotoxicity against african green monkey vero cells assessed as cell viability after 72 hrs by MTT assay; type: cell-based; conditions: chlorocebus sabaeus
Procedure, shortened: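 Exponentially growing Vero monkey kidney […] incubated with compounds for 72 h; viable cells detected with MTT (Mosmann method); CC₅₀ estimated.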

[2] = test system: Leishmania donovani; assay: Antileishmanial activity against promastigote stage of Leishmania donovani assessed as parasite growth inhibition at 25 uM after 72 hrs by luciferase reporter gene assay relative to untreated control; type: functional; conditions: for inhibition of growth at 25 µM: read-out: GI
Procedure, shortened: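 Luciferase-transfected L. donovani promastigotes (5 × 10^5/100 µL) exposed to compounds for 72 h. Suspension mixed 1:1 with Steady-Glo reagent; luminescence read as relative luminescence units. Inhibition calculated from luciferase activity of treated versus untreated parasites.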

[3] = test system: Leishmania donovani; assay: Antileishmanial activity against amastigote stage of Leishmania donovani infected in mouse J774A.1 cells assessed as parasite growth inhibition after 72 hrs by luciferase reporter gene assay; type: functional, organism-based; conditions: J774.A1, 72 h
Procedure, shortened: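 Mouse macrophage J-774A.1 cells (4 × 10^3/100 µL) were seeded, then infected with luciferase-transfected L. donovani promastigotes (4 × 10^4/100 µL), which transformed into intracellular amastigotes. Compounds at 0.62–40 µM for 72 h in CO₂ incubator. Medium replaced with PBS plus Steady-Glo; luminescence read. Growth inhibition versus untreated controls; IC₅₀ derived.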

[4] = test system: Leishmania donovani; assay: Antileishmanial activity against amastigote stage of Leishmania donovani infected in golden hamster assessed as inhibition of parasite multiplication at 50 mg/kg, ip administered 5 days measured on day 7 by Giemsa staining assay relative to control; type: functional; conditions: for inhibition in vivo at 50 mg/kg: route intraperitoneal
Procedure, shortened: (§1)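 Golden hamster L. donovani model; 50 mg/kg given ip for 5 days. Biopsies were taken on day 7 after the last dose, and amastigotes were counted by Giemsa staining. Percent inhibition was derived by comparing infection intensity in treated versus untreated animals and against the initial count in treated animals.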

[5] = (§2) Selectivity index, ratio of CC50 for african green monkey vero cells to IC50 for amastigote stage of Leishmania donovani infected in mouse J774A.1 cells; type: functional
Procedure, shortened: (§3)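 Selectivity index calculated as CC₅₀ (Vero cells, 72 h MTT) divided by IC₅₀ against intracellular amastigotes in luciferase-reporter J-774A.1 macrophage assay.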

[6] = test system: Vero; assay: as §2; type: functional; procedure, shortened: as §3
[7] = test system: Leishmania donovani; assay: Antileishmanial activity against Leishmania donovani infected in hamster assessed as inhibition of parasite multiplication relative to control; type: functional; procedure, shortened: as §1
[8] = test system: Leishmania donovani; assay: Antileishmanial activity against amastigote stage of Leishmania donovani infected in golden hamster assessed as inhibition of parasite multiplication at 50 mg/kg, po administered 5 days measured on day 7 by Giemsa staining assay relative to control; type: functional
Procedure, shortened: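 L. donovani-infected hamsters received 50 mg/kg orally for 5 days. Post-treatment biopsy was on day 7 after the last dose, with Giemsa-stained amastigote counts. Percent inhibition came from comparing treated animals with untreated animals and with the treated animals' initial counts.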

[9] = test system: Syrian golden hamster; assay: Toxicity in golden hamster at 50 mg/kg, ip and po administered 5 days measured on day 7; type: organism-based, Mesocricetus auratus; parameters: dose 50 mg/kg, route oral; conditions: in vivo, 120 h
[10] = Metabolic stability in hamster liver microsomes at 25 uM by HPLC analysis in absence of NADPH and presence of CYP suicidal inhibitor 1-ABZT; conditions: cricetinae

With `COc1cc(/C=C/C(=O)/C=C(\Nc2ccc(Cl)cc2)SC)cc(OC)c1OC` the CC50 at 72 h [1] was 57.9 µM, the inhibition of growth at 25 µM [2] was 98.7% and the IC50 [3] was 1.6 µM. For the same compound, the inhibition in vivo at 50 mg/kg [4] was 21% and the “Ratio CC50/IC50” value [5] was 36.

With `COc1cc(/C=C/C(=O)/C=C(\NC2CCCCC2)SC)cc(OC)c1OC` the CC50 at 72 h [1] was 22.7 µM, the inhibition of growth at 25 µM [2] was 98.9% and the IC50 [3] was 3.5 µM. For the same compound, the “Ratio CC50/IC50” value [5] was 7.

Compound `COc1ccc(N/C(=C\C(=O)/C=C/c2cc(OC)c(OC)c(OC)c2)SC)cc1` has a CC50 at 72 h [1] of 184 µM, an inhibition of growth at 25 µM [2] of 99.1% and an IC50 [3] of 2.6 µM. For the same compound, the inhibition in vivo at 50 mg/kg [4] was 32% and the “Ratio CC50/IC50” value [5] was 69.

Compound `COc1cc(/C=C/C(=O)/C=C(\Nc2ccc(F)cc2)SC)cc(OC)c1OC` has a CC50 at 72 h [1] of 43.4 µM, an inhibition of growth at 25 µM [2] of 97.9% and an IC50 [3] of 1.2 µM. The inhibition in vivo at 50 mg/kg [4] was 72% and the “Ratio CC50/IC50” value [5] was 36.

In the case of Sodium stibogluconate, the “growth inhibition (GI)” value [2] is reported as “inactive”, the inhibition [4] is reported as 89% and the Ratio CC50/IC50 [6] is reported as 7.

In the case of `COc1cc(/C=C/C(=O)/C=C(\NCc2ccccc2)SC)cc(OC)c1OC`, the CC50 at 72 h [1] is reported as 71.5 µM, the inhibition of growth at 25 µM [2] is reported as 98.6% and the IC50 [3] is reported as 2 µM. The inhibition [4] was “inactive” and the “Ratio CC50/IC50” value [5] was 36.

In the case of `NC[C@@H]1O[C@H](O[C@H]2[C@@H](O)[C@H](O[C@@H]3[C@@H](O)[C@H](N)C[C@H](N)[C@H]3O[C@H]3O[C@H](CO)[C@@H](O)[C@H](O)[C@H]3N)O[C@@H]2CO)[C@H](N)[C@@H](O)[C@@H]1O` [PAROMOMYCIN], the CC50 at 72 h [1] is reported as 86.6 µM, the “growth inhibition (GI)” value [2] is reported as “inactive” and the IC50 [3] is reported as 40.3 µM. For the same compound, the inhibition in vivo at 50 mg/kg [4] was 46% and the “Ratio CC50/IC50” value [5] was 2.

In the case of `COc1cc(/C=C/C(=O)C=C(SC)SC)cc(OC)c1OC`, the “inhibition (INH)” value [7] is reported as 66%.

For `COc1cc(/C=C/C(=O)/C=C(\Nc2ccccc2)SC)cc(OC)c1OC`, the inhibition in vivo at 50 mg/kg [8] was 64%, the CC50 at 72 h [1] was 64.6 µM and the inhibition of growth at 25 µM [2] was 96.2%. For the same compound, the IC50 [3] was 2.1 µM, the Activity [9] was “Non-toxic” and the Stability [10] was “Stable”. The inhibition in vivo at 50 mg/kg [4] was 83% and the “Ratio CC50/IC50” value [5] was 31.
